Screening data from PubChem BioAssay.
Only some compounds are listed: those with a hit (about 4.3% of all), similar ones and a draw of the others.
WT yeast gro inh: growth inhibition of WT strain, primary screen, mitochondrial fusion inhibitor project, WT and mutant strains, chemical genetic; mitochondrial fusion phenotypic screen; inhibition, % at 10 µM; hit rate 2.1% among 190,000; AID 1362, 2008; in the data active = inhibition above about 58%; tested in S. cerevisiae
BB579 growth dn: growth inhibitors of yeast BB579 in restrictive medium, primary screen, yeast lifespan-shortening project, S. cerevisiae; OD615, 48 h; inhibition, % at 10 µM; hit rate 0.51% among 140,000; AID 804, 2007;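 active = inhibition above a set limit, 3 SD over the mean compound inhibition, cut at about 44% in these data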
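System: Saccharomyces cerevisiae DeaD strain BB579, replicative lifespan model yeast | Buffer or medium: Restrictive glucose-based CSMM-D medium | Times: 4 h preincubation and 48 h exposure at 30 °C | Detection: OD615 turbidity measurement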
RAM inhibit: inhibitors of the yeast RAM network, primary screen, dse1pr::URA3 reporter, 5-FOA selection; S. cerevisiae dse1pr::URA3 reporter, 5-FOA growth OD615, 2 d; analog-sensitive cbk1-as2 kinase mutant strain; inhibition, % at 50 µM; hit rate 1.8% among 190,000;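 active = inhibition above a set limit, 3 SD over mean compound inhibition, cut at about 8.4% in these data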;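 also: inhibition rescues growth on 5-FOA so higher OD means more RAM inhibition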
Yeast lifespan up: compounds extending yeast replicative lifespan, primary screen, S. cerevisiae, OD615; S. cerevisiae growth with nicotinamide; deaD strain in restrictive glucose medium; inhibition of the nicotinamide effect, % at 10 µM; hit rate 0.68% among 130,000; AID 775, 2007;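 active = inhibition above a set limit, placed 3 SD over the median of all compounds, cut at about 26% in these data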
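Buffer or medium: CSMM-D glucose medium, restrictive; test system: modified budding yeast, DeaD strain; compound: single dose 10 µM compound, 0.25% DMSO; schedule: culture preincubation 4 h, compound exposure 48 h, both 30 °C; detection: optical density (absorbance) at 615 nm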
RAM 5-FOA: 5-FOA growth of efflux-deficient control yeast, dose response, counter-screen for RAM network inhibitor project, S. cerevisiae, OD615; shares compounds with RAM inhibit; S. cerevisiae efflux-deficient reporter strain, 5-FOA growth OD615, 2 days; max inhibition, %; 1,200 tested, under 10 active; AID 1305, 2008; call rule not given here
Hits are given with their value; i = inactive; nt = no result shown.

SMILES	WT yeast gro inh	BB579 growth dn	RAM inhibit	Yeast lifespan up	RAM 5-FOA
S=C(NCCC(c1ccccc1)c1ccccc1)Nc1ccccc1Cl	i	i	15.2	i	i
CCSc1ccc(-c2nn(-c3ccccc3)cc2/C=C(/C#N)C(=O)NCCCOC)cc1	i	i	17.3	i	i
COc1ccc(N2CCN(c3oc(COc4ccc(Cl)cc4)nc3C#N)CC2)cc1	i	i	12.9	i	i
O=C(c1ccccc1)c1sc(N2CCOCC2)nc1-c1ccccc1	i	nt	i	nt	nt
Oc1ccc(C2C(c3ccccc3)=NN=C(c3ccc(Cl)cc3)N2O)c(O)c1 (centres undefined)	i	i	i	i	nt
COCCCNC(=O)c1ccc(Cn2c(=O)c3ccccc3n(Cc3ccc(C)cc3)c2=O)cc1	i	i	12.2	i	i
O=C1CCC(/C=C/c2ccccc2)=NN1Cc1ccc(Cl)c(Cl)c1	i	i	13.3	i	i
CCCCC(=O)Nc1cccc(NC(=S)NC(=O)COc2ccccc2Cl)c1	i	i	11.5	i	i
N#Cc1c(N)nc(SCc2ccccn2)c(C#N)c1-c1cccs1	i	i	12.1	i	i
CN(C)S(=O)(=O)c1ccc(N2CCCC2)c(C(=O)NCc2ccc(Cl)cc2)c1	i	i	i	i	nt
CC(C)CNC(=O)c1c(N)n(/N=C/c2ccccn2)c2nc3ccccc3nc12	i	i	14.5	i	i
COc1ccccc1OCC(=O)N(Cc1nc(-c2ccccc2)no1)C1CCCCC1	60.9	i	12.9	i	i
CCCCc1ccc(-c2csc(/C(C#N)=C\c3ccco3)n2)cc1	i	i	15.2	i	i
CCNC(=O)NCCNC(=O)c1cc(OCC(F)(F)F)ccc1OCC(F)(F)F	i	nt	i	nt	nt
CCn1c(CCNC(=O)c2ccc(Cl)c(Cl)c2)nnc1SCCOc1ccc(OC)cc1	i	i	16.1	i	i
CCOC(=O)c1cc2c(ccn2C)n1Cc1ccc(Cl)cc1	i	nt	i	nt	nt
COc1ccccc1NC(=O)C(Sc1ccccc1)c1ccccc1 (centres undefined)	i	i	11.5	i	i
COc1ccc(-c2[nH]ncc2CN(CCO)CC23CC4CC(CC(C4)C2)C3)c(OC)c1	i	nt	i	nt	nt
CCOc1ccccc1NC(=S)NC(=O)CCCOc1ccc(Cl)cc1Cl	i	i	12.2	i	i
Cc1ccc(OCc2nnc(SCC(=O)Nc3ccc4c(c3)OCCO4)n2Cc2ccco2)cc1	i	i	11.7	i	i
COc1ccc(N(C)S(=O)(=O)c2cccc(C(=O)NCC3CCCCC3)c2)cc1	i	nt	12.8	nt	i
COc1ccc(O[C@H]2C=C[C@@H](c3ccccc3)O[C@@H]2COC(=O)CC/C(C)=N/O[C@@H](C)c2cc(-c3c(C)cc(C)cc3C)no2)cc1	i	i	20.8	i	i
O=C(NCc1ccc2c(c1)OCO2)C(=O)Nc1ccccc1	i	nt	i	nt	nt
COc1ccc(NC(=O)N2CCCC(c3nc(-c4ccc(C(C)C)cc4)no3)C2)cc1 (centres undefined)	72.2	i	11.7	i	i
CCCCc1ccc(-c2csc(/C(C#N)=C/c3ccc(C)o3)n2)cc1	i	i	12.5	i	i
SMILES	WT yeast gro inh	BB579 growth dn	RAM inhibit	Yeast lifespan up	RAM 5-FOA
CCOC(=O)c1c(C(F)(F)C(F)(F)C(F)(F)C(F)(F)F)n[nH]c1C	i	i	i	i	nt
COc1ccc(-c2[nH]n(-c3ccc([N+](=O)[O-])cc3)c(=O)c2C=NCc2ccccc2)cc1	i	i	i	i	nt
O=C(Cc1cccs1)N1CCN(c2nc(-c3ccc(Cl)cc3)cs2)CC1	59.3	i	14.5	i	i
CC(C)(C#CC(O)(c1ccccc1)c1ccccc1)N1CCCC1	i	nt	i	nt	nt
Cc1ccc(N=C2SC(C(=O)Nc3ccc(OC(F)(F)F)cc3)C(N)=C2C(=O)Nc2c(C)cc(C)cc2C)cc1 (centres undefined)	i	i	i	i	nt
Cc1nc(NC(=O)/C=C/c2ccco2)sc1C	i	i	i	i	nt
CCOC(=O)C(C)Sc1nc2c(c(-c3cccs3)c1C#N)CCC2 (centres undefined)	i	i	11.7	i	i
COc1ccc(CNc2oc(COc3ccc(Cl)cc3)nc2C#N)cc1	70.8	i	12.8	i	i
O=C(Cc1c2ccccc2nc2ccccc12)c1ccccc1	i	i	i	i	nt
Cc1ccc(Nc2nc(C)cs2)cc1	i	nt	i	nt	nt
Cc1ccc(OCc2nc(C#N)c(NCc3ccc4c(c3)OCO4)o2)cc1	i	i	14.5	i	i
O=c1c2ccccc2c(C=NCCc2ccccc2)c(O)n1Cc1ccccc1	i	i	12.7	i	i
COc1ccc(NC(=O)N2CCN(c3ccc([N+](=O)[O-])cc3)CC2)cc1OC	i	nt	i	nt	nt
CC[C@H](C)C(C(=O)N1CCN(C(=O)OC(C)(C)C)CC1)n1cc(C(Cc2ccc(O)cc2)NC(=O)OC(C)(C)C)nn1 (some centres undefined)	i	nt	i	nt	nt
O=C(NCc1n[nH]c(=S)n1-c1ccc(Br)cc1)c1cccs1	i	nt	i	nt	nt
COc1ccccc1-c1cc(-c2cc(Cl)ccc2O)n[nH]1	i	i	i	i	nt
CCCSc1ccc(-c2nn(-c3ccccc3)cc2/C=C(/C#N)C(=O)NCCCOC)cc1	i	i	16.1	i	i
CN1CCCN(c2ncnc3scc(-c4ccc(F)cc4)c23)CC1	i	nt	i	nt	nt
Cc1ccc(CN2C(=O)CCC2C(=O)NCc2cccnc2)cc1 (centres undefined)	i	i	i	i	nt
C/C(=N/NC(=O)CNC(=O)c1ccccn1)c1ccccc1	i	i	i	i	nt
Cc1ccccc1OCCC(=O)Nc1cccc(S(=O)(=O)Nc2ccccc2Cl)c1	i	i	17.4	i	i
Cc1ccc(C(=O)c2cc3ccccc3o2)cc1C	i	i	15.4	i	i
CCCCC(=O)Nc1cccc(-c2csc(-c3ccccc3)n2)c1	i	i	18.5	i	i
Cc1ccc(N(CCCCN2C(=O)c3ccccc3C2=O)C(=O)c2cccs2)cc1	i	i	11.8	i	i
COc1ccc(C2CC(=O)C(C=NCCN3CCN(C(C)=O)CC3)=C(O)C2)cc1 (centres undefined)	i	i	i	nt	nt
SMILES	WT yeast gro inh	BB579 growth dn	RAM inhibit	Yeast lifespan up	RAM 5-FOA
CCC(C)NC(=O)c1ccccc1NC(=O)c1ccc(CSc2ccccc2)cc1 (centres undefined)	i	i	20.1	i	i
COc1ccc(C2=NC(c3ccccc3)CO2)cc1 (centres undefined)	i	i	i	i	nt
CCOCCCNC(=O)C(NC(=O)c1ccc(NC(C)=O)cc1)c1ccc(OC)cc1 (centres undefined)	i	i	i	i	nt
O=C(CN(Cc1ccccc1F)S(=O)(=O)c1ccc(Cl)cc1)NCCC1=CCCCC1	i	i	12.2	i	i
Clc1ccc(-c2csc(N3CCC(c4ccccc4)C3)n2)cc1 (centres undefined)	i	i	13.5	i	i
COc1ccc(-n2cc(C(=O)c3cc(Cl)ccc3O)cc(C#N)c2=O)cc1	i	nt	i	nt	nt
O=c1c(Cl)c(N2CCOCC2)cnn1-c1nc2ccccc2[nH]1	i	nt	i	nt	nt
O=C(c1cnc(-c2ccc(Cl)cc2)s1)c1ccc(Cl)cc1Cl	73.1	i	14.8	i	i
CCCCCCCCC(=O)N/N=C/c1ccccn1	i	i	i	i	nt
COc1ccc(CCN(Cc2nc3ccccc3c(=O)[nH]2)C(=O)C2CC2)cc1	i	nt	i	nt	nt
